Our source for the IC50 values is ChEMBL document CHEMBL2440101, “Total syntheses and cytotoxicity of kealiiquinone, 2-deoxy-2-aminokealiiquinone and analogs” (Bioorg Med Chem Lett, 2013).

The IC50 is the concentration that inhibits the measured activity by half. Low readings indicate higher potency, high ones lower potency.

A value given as a limit tells only on which side of the number the result lay.

The assay has as its system MCF7. In words: Cytotoxicity against human MCF7 cells after 96 hrs by MTT assay. The format is functional, cell-based. The note with it: MCF7, 96 h. Summed up: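 MCF7 breast cancer cells; MTT growth assay with cisplatin as positive control. IC50 taken from cytotoxicity (concentration-response) plots and reported with SEM.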

Take `COC1=C(OC)C(=O)c2c(cc3c([nH]c(=O)n3C)c2-c2ccc(OC)cc2)C1=O`: inhibition was half-maximal at 91.9 µM (IC50). The same measure for `COC1=C(OC)C(=O)c2c(cc3c(nc(N)n3C)c2-c2ccc(OC)cc2)C1=O`: 43.8 µM; for `COc1ccc(-c2c3cc(OC)c(OC)cc3cc3c2nc(N)n3C)cc1`: 28.8 µM.

For `COc1ccc(-c2c3nc(N)n(C)c3cc3cc(OC)c(OC)c(OC)c23)cc1`, the IC50 was more than 100 µM. `COc1ccc(-c2c3cc(OCc4ccccc4)c(OC)cc3cc3c2ncn3C)cc1` returned an IC50 of 92 µM. On to `COc1ccc(-c2c3cc(OC)c(OC)cc3cc3c2ncn3C)cc1`, for which the IC50 came to 28 µM. The same measure for `COc1ccc(-c2c3ncn(C)c3cc3cc(OC)c(OC)c(OC)c23)cc1`: 99.8 µM; for `COC1=C(OC)C(=O)c2c(cc3c(ncn3C)c2-c2ccc(OC)cc2)C1=O`: 41.1 µM.

`COc1ccc(-c2c3[nH]c(=O)n(C)c3cc3cc(OC)c(OC)c(OC)c23)cc1` showed an IC50 of 29.9 µM. The value for `COc1ccc(-c2c3cc(OC)c(OC)c(OC)c3cc3c2nc(N)n3C)cc1` was 22.7 µM; that for `COc1ccc(-c2c3cc(OC)c(OC)c(OC)c3cc3c2ncn3C)cc1` was 68.2 µM. The value for `COc1ccc(-c2c3cc(O)c(OC)cc3cc3c2ncn3C)cc1` was more than 100 µM; that for `COc1ccc(-c2c3cc(O)c(OC)cc3cc3c2[nH]c(=N)n3C)cc1` [KEALIININE A] was 23.4 µM.
